From ChEMBL document CHEMBL3826951, “Discovery of Benzocycloalkane Derivatives Efficiently Blocking Bacterial Virulence for the Treatment of Methicillin-Resistant S. aureus (MRSA) Infections by Targeting Diapophytoene Desaturase (CrtN)” (J Med Chem, 2016) come the findings set out here.

Series [1] deals with Staphylococcus aureus. The series is described as follows: Attenuation of methicillin-resistant Staphylococcus aureus USA400 MW2 virulence in BALB/c mouse systemic infection model assessed as decrease in bacterial survival in kidney at 200 mg/kg, ip administered every 12 hrs for 108 hrs followed by bacterial challenge after first 12 hrs of compound dosing measured 5 days post infection. The class given is functional. In outline: (§1)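 Female BALB/c mice, 6-8 weeks old. Dosed ip every 12 h for 108 h. Challenged with 100 µL at 12 h: 1.6 × 10^8 CFU Mu50 or 4 × 10^7 CFU USA400 MW2. Sacrificed 5 days post-infection. Livers and kidneys homogenised in PBS/0.1% Triton X-100, serially plated on TSA, CFU counted; two-tailed Mann-Whitney.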

Series [2] relates to Staphylococcus aureus. The series is described as follows: Attenuation of methicillin-resistant Staphylococcus aureus Mu 50 virulence in BALB/c mouse systemic infection model assessed as decrease in bacterial survival in liver at 50 mg/kg, ip administered every 12 hrs for 108 hrs followed by bacterial challenge after first 12 hrs of compound dosing measured 5 days post infection. In kind it is functional, Mu50. The essentials:
as §1

For series [3], the system named is Staphylococcus aureus. The series is described as follows: Effect on methicillin-resistant Staphylococcus aureus Mu 50 growth at 0.05 mM after overnight incubation by plate reader method. The note with it: 50 µM. In kind it is organism-based, Mu50. The essentials:
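DMSO stock (20 mM) diluted in TSB to final 0.2 or 0.05 mM, overlaid with paraffin, pre-warmed 4 h at 37 °C. Overnight cultures adjusted to OD600 ~1.0 and inoculated to final OD600 ≈ 0.05. DMSO-matched growth controls. Incubated overnight at 37 °C; OD600 read every 30 min.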

The test system of series [4] is Staphylococcus aureus. The series is described as follows: Attenuation of Staphylococcus aureus Newman virulence in BALB/c mouse lethal infection model assessed as mouse survival administered ip every 12 hrs for 108 hrs followed by 2 x 10^7 CFU bacterial challenge after first 12 hrs of compound dosing measured 4 days post challenge. The class given is functional. In outline: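 Female BALB/c mice, 6-8 weeks old, kept specific pathogen-free. Dosed ip at 50 or 200 mg/kg every 12 h for 108 h (4.5 d). Challenged 12 h after the first dose with 2 × 10^7 CFU S. aureus Newman. Mortality followed; n = 15; log-rank test.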

Series [5] deals with Staphylococcus aureus. In words: Attenuation of methicillin-resistant Staphylococcus aureus USA400 MW2 virulence in BALB/c mouse systemic infection model assessed as decrease in bacterial survival in kidney at 50 mg/kg, ip administered every 12 hrs for 108 hrs followed by bacterial challenge after first 12 hrs of compound dosing measured 5 days post infection. In kind it is functional. In outline:
as §1

The subject of series [6] is Staphylococcus aureus. The series is described as follows: Attenuation of methicillin-resistant Staphylococcus aureus USA400 MW2 virulence in BALB/c mouse systemic infection model assessed as decrease in bacterial burden in liver at 50 mg/kg, ip administered every 12 hrs for 108 hrs followed by bacterial challenge after first 12 hrs of compound dosing measured 5 days post infection. The class given is functional. The essentials: as §1

Series [7] deals with Staphylococcus aureus. The series is described as follows: Sensitization of methicillin-resistant Staphylococcus aureus USA400 MW2 to human whole blood assessed as cell survival at 1 uM after 6 hrs by serial dilution method (reference value: 10.8%). The class given is functional. As to conditions: MW2 USA400, 6 h.
In the next series the test system is Nannizzia gypsea. The series is described as follows: Antifungal activity against naftifine-sensitive Microsporum gypseum after 7 days by serial dilution method. The class given is functional. The essentials:
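Broth serial dilution in 96-well plates per NCCLS recommendations. Medium: RPMI 1640 buffered with 0.165 M MOPS. Fungi were ATCC strains or clinical isolates.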

Regarding `COc1ccc(/C=C/CN(C)Cc2ccc3c(c2)CCCCC3)cc1.Cl`, the Activity in the series with Staphylococcus aureus [1] is recorded as 99.5%; in the series with Staphylococcus aureus [2], 2.44 log10CFU; in the series with Staphylococcus aureus [3], “Non-toxic”; with Staphylococcus aureus [5], 99.5%; in the series with Staphylococcus aureus [6], 3.87 log10CFU. The Survival in the series on Staphylococcus aureus [4] was 83%. Also, the survival at 1 µM in the series with Staphylococcus aureus [7] turned out to be 0.2%. Besides, the “MIC=<80” value in the series on Nannizzia gypsea turned out to be 16 µg/mL.
